Measured values taken from publication PMC9095748 (The Journal of Biological Chemistry, 2022).
pEC50: −log10 of the molar value. Values after ≈ are worked out from the molar mass of the structure shown. Values joined by “and” are separate entries in the source; they are usually repeats but may differ in a detail not shown here. Equal entries are not always repeated.

What was measured:
hGLP1R [1] = target: T1, hGLP1R (Homo sapiens, UniProt P43220); assay: GLP1R internalization in hGLP1R-GFP transfected HepG2 cells; format: cell-based; conditions: for GLP1R internalization: 50 μM, 1 h, hGLP1R-GFP transfected HepG2 cells
T1 sequence (P43220 24-463): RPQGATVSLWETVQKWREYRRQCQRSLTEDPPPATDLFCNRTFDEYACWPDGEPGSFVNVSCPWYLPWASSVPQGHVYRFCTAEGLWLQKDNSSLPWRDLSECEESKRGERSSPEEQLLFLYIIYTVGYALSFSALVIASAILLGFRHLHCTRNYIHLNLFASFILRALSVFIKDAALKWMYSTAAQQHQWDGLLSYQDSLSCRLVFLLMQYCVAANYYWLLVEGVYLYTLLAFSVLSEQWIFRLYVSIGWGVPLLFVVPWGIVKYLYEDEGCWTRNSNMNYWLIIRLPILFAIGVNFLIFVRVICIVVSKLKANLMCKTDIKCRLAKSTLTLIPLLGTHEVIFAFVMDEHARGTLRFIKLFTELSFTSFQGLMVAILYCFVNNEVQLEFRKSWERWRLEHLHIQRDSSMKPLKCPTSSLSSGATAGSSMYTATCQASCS
Method in brief: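 HepG2 cells lipofected with hGLP1R-spark-GFP, then treated 1 h with test compound (50 µM), Ex-4 (20 nM, positive control) or DMSO. For antagonism, Ex-9 (300 nM) added 15 min before. Washed in PBS and formalin-fixed. Surface labelled with sulfo-NHS-biotin (1 mg/ml, 30 min, 4 °C), washed in 100 mM glycine, PFA-fixed, blocked in 1% BSA and stained with Texas-Red-avidin (5 µg/ml, 30 min). Internalization read by confocal microscopy.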

TXNIP = TXNIP protein expression, Western blot in INS-1 cells; format: cell-based, rat; conditions: PK2 30 min
Method in brief: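 INS-1 cells treated with test compound or DMSO vehicle for 30 min. Lysed in RIPA buffer with protease and phosphatase inhibitors, protein measured by BCA, and reduced at 95 °C for 5 min. Run on 4-10% SDS-PAGE and blotted to PVDF. Blocked in 5% BSA or milk, then probed with anti-TXNIP and HRP-conjugated secondary in TBST with 5% BSA.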

[2] = tested on: CREB phosphorylation at Ser133; assay: CREB phosphorylation, Western blot in HepG2 cells; format: cell-based, human; conditions: PK2 50 μM, 1 hr, serum-starved HepG2 cells, vs DMSO
INS-1 cells = assay: Insulin secretion assay in INS-1 cells; format: cell-based, rat; conditions: high glucose 16.7 mM, 1.5 h
Method in brief: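 INS-1 cells seeded, then held 16 h in 5 mM glucose medium and 1.5 h in 2.5 mM glucose. Treated 1.5 h with test compound or DMSO vehicle at 16.7 mM glucose. Supernatant insulin measured by rat insulin ELISA and normalized to total protein. n = 3/group.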

[3] = Tissue distribution after oral administration in mice; format: in vivo, BALB/c mice; conditions: 2 h after oral administration
Method in brief: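 Male BALB/c mice dosed orally at 25 mg/kg. Organs (pancreas, heart, brain, lung, spleen, kidney, liver) collected 2 h after dosing and homogenized. Extracted with acetonitrile:methanol (1:1) and run on reverse-phase C18 HPLC with 0.1% TFA water/acetonitrile (40:60) and fluorescence detection (ex 350 nm, em 497 nm). Quantified against a standard curve.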

TXNIP promoter = assay: TXNIP promoter-luciferase activity assay in INS-1 cells; format: cell-based, rat; conditions: PK2 50 μM, 45 min, INS-1 cells transfected with TXNIP promoter-luciferase construct
Solubility in DMSO = format: physicochemical
[4] = tested on: STZ-induced diabetic mouse model; assay: STZ-induced diabetic mouse model; format: in vivo, BALB/c mice
Method in brief: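 Male BALB/c mice, 6-7 weeks old, acclimated 1 week, on chow. STZ 65 mg/kg in citrate buffer pH 4.0 given IP for 5 days after overnight fast. Test compound 25 mg/kg oral in CMC for 18 days, starting 3 days before or 1 day after STZ. Controls received 0.25% CMC with or without STZ. Tail-vein glucose taken on alternate days, body weight on random days. Pancreas sections stained for insulin/Ki67 and insulin/TUNEL; n ≥ 5/group.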

[5] = Pharmacokinetics after single oral dose in BALB/c mice; format: in vivo
Method in brief: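 Male BALB/c mice (5-6 weeks, 25 ± 2 g) given a single oral dose of 25 mg/kg and killed at 5 min to 24 h. Plasma extracted with acetonitrile:methanol (1:1) and run on reverse-phase C18 HPLC at 28 °C. Mobile phase 0.1% TFA water/acetonitrile (40:60) at 1 ml/min, fluorescence detection (ex 350 nm, em 497 nm). Quantified from peak-area standard curve; PK parameters by standard methods.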

hGLP1R [6] = target: T1, hGLP1R; assay: cAMP Glo assay in hGLP1R-transfected 293A cells; format: cell-based
Method in brief: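 293A cells transiently lipofected with hGLP1R at 70% confluency. Seeded 4 h later at 5×10^4 cells/well and left overnight. Treated 4 h with DMSO or test compound at 0.5, 10, 20, 100, 200, 300, 500, 1000 and 2000 nM. Cells lysed and cAMP read by cAMP-Glo luminescence. EC50 from curve fitting; n = 3/group.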

[7] = Safety observation in BALB/c mice over 30 days of treatment; format: in vivo; conditions: 25 mg/kg
PKA = PKA activity ELISA in hGLP1R transfected 293A cells; format: cell-based, human; conditions: PK2 50 μM, 45 min, vs DMSO
Method in brief: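 293A cells lipofected with hGLP1R-spark-GFP. After 48 h, seeded at 1.0×10^4 cells/well. Next day treated with test compound (50 μM) or DMSO for 45 min in serum-free medium. PKA activity read by an ELISA on immobilized PKA substrate, per the kit protocol.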

[8] = BALB/c mice, oral, single dose 25 mg/kg, plasma
[9] = male, BALB/c, mouse, plasma, po, 25 mg/kg

6-((1-(4-methoxybenzyl)-1H-1,2,3-triazol-4-yl)methyl)-6H-indolo[2,3-b]quinoxaline [PK4]
GLP1R internalization (hGLP1R [1]): rapidly internalized GLP1R receptors

O=[N+]([O-])c1ccc(Cn2cc(Cn3c4ccccc4c4nc5ccccc5nc43)nn2)cc1 [PK2, 6-((1-(4-nitrobenzyl)-1H-1,2,3-triazol-4-yl)methyl)-6H-indolo[2,3-b]quinoxaline]
TXNIP protein expression (TXNIP): downregulates TXNIP
Increase in CREB phosphorylation at Ser133 [2]: 1.7 fold
Increase in insulin secretion (INS-1 cells): 1.45 fold
Tissue distribution: brain [3]: A small amount of PK2 was detectable
Tissue distribution: heart, lungs, and spleen [3]: no traces
Tissue distribution: liver, kidney, and pancreas [3]: distributed highly
TXNIP promoter activity (TXNIP promoter): attenuates TXNIP promoter activity
solubility (Solubility in DMSO): 10000 µg/mL (≈ 23 mM)
Recovery of serum insulin levels ([4]; PK2-treated groups, 25 mg/kg oral, end of study, vs STZ group): up to 6 fold
Enhancement of β-cell proliferation (Ki67) ([4]; PK2 groups, Ki67 in insulin-positive islet cells): 1.7 fold
Pancreas weight ([4]; PK2 groups, at termination of the study): protection in pancreas weight
Body weight ([4]; STZ mice, PK2 25 mg/kg oral, compared to STZ only): increased body weight
Reduction of number of TUNEL-positive cells in pancreatic islets ([4]; both PK2 groups compared to STZ group): 3 fold
Preservation of β-cell mass ([4]; pre-PK2 and post-PK2 groups compared to STZ, insulin immunohistochemistry): 4 fold
Islets area (H&E) ([4]; pre-PK2 and post-PK2 groups vs STZ group): significantly bigger islets area
Reduction of plasma glucose levels ([4]; pre-PK2 and post-PK2 groups, 25 mg/kg oral, compared to STZ only): 1.4 fold
Plasma clearance (CL) ([5]; BALB/c mice, oral, single dose 25 mg/kg): 7.79 L/h
AUMC (0-t) [5, 8]: 13,601.58 ng h/ml
Area of last [5, 8]: 320.1451 ng·h/mL
Cl (Clearance) [5, 8]: 7.7875 L/h
K (Eliminatory rate constant) [5, 8]: 0.2003 h⁻¹
VD (Apparent volume of distribution) ([5]; BALB/c mice, oral, single dose 25 mg/kg, plasma, 25 mg/kg): 38.88 L and 38.882 L
AUC(0-t) [5, 9]: 3210 ng·h/mL
Cmax [5, 9]: 787 ng/mL
Tmax [5, 9]: 1 h
half-life ([5]; male, BALB/c, mouse, plasma, po, 25 mg/kg, t1/2 (Elimination half life), BALB/c mice, single dose 25 mg/kg): 4.8 h
GLP1R internalization (hGLP1R [1]): rapidly internalized GLP1R receptors
pEC50 (hGLP1R [6]): 7.36
Abnormal behavior or acute toxicity [7]: no abnormal behavior or acute toxicity was observed
Increment in PKA activity (PKA): 1.6 fold

Cc1ccc(Cn2cc(Cn3c4ccccc4c4nc5ccccc5nc43)nn2)cc1 [PK3, 6-((1-(4-methylbenzyl)-1H-1,2,3-triazol-4-yl)methyl)-6H-indolo[2,3-b]quinoxaline]
GLP1R internalization (hGLP1R [1]): rapidly internalized GLP1R receptors

Exendin (9–39) [Ex-9, reference compound]
Effect of antagonist on PK2-mediated GLP1R internalization (hGLP1R [1]; Ex-9 300 nM for 15 min, then PK2 50 μM for 1 h, HepG2 cells): blocking PK2-mediated GLP1R internalization
